Assay results reported in article PMC7675178 (Journal of medicinal chemistry, 2019).
Each block holds one molecule with its values, some of them ahead of it. Residues, ends and D or L forms follow the SMILES beside them. *: point of attachment. Cbz = O=C(OCc1ccccc1)*; Boc = CC(C)(C)OC(=O)*; OBn = c1ccc(CO*)cc1; OtBu = CC(C)(C)O*

Assays:
[1] = tested on: proteasome chymotrypsin-like (CT-L, β5/β5i) activity; type: biochemical, human; conditions: RPMI8226 cell lysate, Figure 7
In short: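 RPMI 8226 lysate in 20 mM Tris-HCl, 0.5 mM EDTA, 0.035% SDS, pH 8.0, preincubated 1 h with a range of inhibitor concentrations. Suc-LLVY-AMC added at 100 μM final. AMC fluorescence (ex 360/em 460 nm) read each minute for 1 h. Initial slopes normalized to vehicle wells; IC50 from nonlinear regression.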

H727 cells = experiment: Cell viability assay; type: cell-based
[2] = target: β1i/LMP2 of human 20S immunoproteasome (Homo sapiens, UniProt P28065); experiment: Enzyme kinetics assay, β1i/LMP2 activity of purified human 20S immunoproteasome; type: biochemical; conditions: 20S purified immunoproteasome, Figure 7
In short: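 Purified human 20S immunoproteasome in pH 8.0 Tris-HCl buffer (0.5 mM EDTA, 0.035% SDS), incubated 1 h with graded inhibitor concentrations. LMP2 activity measured with Ac-PAL-AMC (100 μM final) by AMC fluorescence (360/460 nm) every minute for 1 h. Linear-regression initial rates normalized to vehicle control; IC50 by nonlinear fit.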

[3] = tested on: Cfz-resistant RPMI8226 cells; experiment: Cell viability assay; type: cell-based, human
In short: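 Resistant RPMI8226 subline derived by stepwise Cfz exposure up to 80 nM over ~6 months, kept in 80 nM, then grown Cfz-free ~1 week before assay. Parental and resistant cells in RPMI1640/10% FBS, plated 10 000/well; compounds added 24 h after plating. MTS read after 72 h. IC50 by nonlinear regression; triplicates, or three independent experiments for the reference.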

primary MM cells = experiment: Cell viability of primary MM cells; type: cell-based, human; conditions: 48 h; for Cytotoxic effects in primary MM samples, Btz-resistant versus PI-naïve: 10 μM, nine samples, Figure 5B,C
In short: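 Bone-marrow aspirates from patients; CD138+ plasma cells isolated by positive bead selection, purity checked by flow cytometry. Donors were six Btz/Cfz-naïve and eight relapsed on Btz. Plated 20 000 cells/well in IMDM with 10% FBS. Exposed to test compound (50 nM or 10 μM) for 48 h. Percentage viable cells measured by CellTiter-Glo luminescence.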

[4] = in vivo; cited from earlier work
[5] = In vitro metabolic stability in rat liver homogenates; type: in vitro ADME; conditions: 1 μM, 5, 10 and 20 min, 37 °C, Figure 8B
In short: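 Livers from 8-week-old male Sprague-Dawley rats, PBS-washed and homogenized in five-fold volume PBS (pH 7.4) per gram. Homogenate prewarmed to 37 °C, spiked to 1 μM final, n = 3. Samples taken at 0, 5, 10 and 20 min, quenched in four-fold ice-cold acetonitrile with 0.5 μM chlorpropamide internal standard. Remaining drug quantified by LC-MS/MS (positive-ion SRM).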

β5 subunit = conditions: cited from earlier work
β1i subunit = conditions: cited from earlier work
[6] = 72-h IC50 values, H727 versus H23, Figure 3B

IC50 against CT-L (β5/β5i) activity compared with Cfz [1]: IC50 values similar to that of Cfz
IC50 against β1i activity compared with Cfz [2]: IC50 values similar to that of Cfz
Compound: CC(C)C[C@H](NC(=O)[C@H](CCc1ccccc1)NC(=O)CN1CCOCC1)C(=O)N[C@@H](Cc1ccccc1)C(=O)N[C@@H](CC(C)C)C(=O)[C@@]1(COS(C)(=O)=O)CO1 [Compound 12, ((S)-2-((4S,7S,10S,13S)-10-Benzyl-7-isobutyl-15-methyl-1-morpholino-2,5,8, 11-tetraoxo-4-phenethyl-3,6,9, 12-tetraazahexadecanecarbonyl)oxiran-2-yl)methylmethane-sulfonate]
Potency against H727 cells compared with Cfz (H727 cells; Cfz-resistant H727 cells, Figure 7): less potent than Cfz

Compound: CC(C)C[C@H](NC(=O)[C@H](Cc1ccccc1)NC(=O)c1cnccn1)B(O)O [Btz, bortezomib]
Cytotoxicity in H727 cells compared with H23 cells (H727 cells; human, 72 h): comparable cytotoxicity in H727 and H23 cells

Compound: CC(C)C[C@H](NC(=O)[C@H](CCc1ccccc1)NC(=O)CN1CCOCC1)C(=O)N[C@@H](Cc1ccccc1)C(=O)N[C@@H](CC(C)C)C(=O)[C@@]1(C)CO1 [Cfz, carfilzomib]
Increase in IC50 values in Cfz-resistant RPMI8226 cells ([3]; versus parental RPMI8226, 72 h MTS, Figure 4A): greater than 35 fold
Sensitivity of primary MM samples, Btz-relapsed versus PI-naïve patients (primary MM cells; 50 nM, 14 donors, Figure 5A): tended to be less responsive to Cfz
Plasma half-lives [4]: less than 1 h

Compound: CC(C)(C)OC(=O)N[C@@H](CC(=O)OCc1ccccc1)C(=O)N[C@@H](CCCCNC(=O)OCc1ccccc1)C(=O)OC(C)(C)C [reversin 121] (Boc-Asp(OBn)-Lys(Cbz)-OtBu)
Restoration of Cfz sensitivity by P-gp inhibitor ([3]; Cfz-resistant RPMI8226, Supporting Information S2): almost completely restored Cfz sensitivity

Compound: CC(C)C[C@@H](C=O)NC(=O)[C@H](CC(C)C)NC(=O)[C@H](CC(C)C)NC(=O)OCc1ccccc1 [MG-132] (Cbz-Leu-Leu-Leu-aldehyde)
Cytotoxicity in H727 cells compared with H23 cells (H727 cells; [6]): comparable cytotoxicity in H727 and H23 cells

Compound: CCCCCCC(=O)N[C@@H](CO)C(=O)N[C@@H](CC(C)C)C(=O)[C@@]1(COCOCCOC)CO1 [UK102]
Cytotoxic effects in primary MM samples, Btz-resistant versus PI-naïve (primary MM cells): similar

IC50 against CT-L (β5/β5i) activity compared with Cfz [1]: IC50 values similar to that of Cfz
Metabolic stability compared with Cfz [5]: more stable than Cfz
IC50 against β1i activity compared with Cfz [2]: IC50 values similar to that of Cfz
Compound: CC(C)C[C@H](NC(=O)[C@H](CCc1ccccc1)NC(=O)CN1CCOCC1)C(=O)N[C@@H](Cc1ccccc1)C(=O)N[C@@H](CC(C)C)C(=O)[C@@]1(CO)CO1 [Compound 9, (S)-N-((S)-1-((S)-1-((R)-2-(Hydroxymethyl)oxiran-2-yl)-4-methyl-1-oxopentan-2-ylamino)-1-oxo-3-phenylpropan-2-yl)-4-methyl-2-((S)-2-(2-morpholinoacetamido)-4-phenylbutanamido)-pentanamide]
Improvement in potency as compared to Cfz ([3]; Cfz-resistant RPMI8226 cells, Figure 7): almost three-fold improvement in potency

Compound: CC(=O)N[C@@H](CSC(=O)[C@]1([C@@H](O)C(C)C)NC(=O)[C@H](C)[C@@H]1O)C(=O)O [lactacystin]
Cytotoxicity in H727 cells compared with H23 cells (H727 cells; [6]): not as effective in H727 cells as in H23 cells

Compound: CCCCCCC(=O)N[C@@H](C)C(=O)N[C@@H](CC(C)C)C(=O)[C@@]1(CO[Si](C)(C)C(C)(C)C)CO1 [UK101]
Inhibition of β5 subunit (CT-L activity), concentration range (β5 subunit): micromolar concentration ranges
Cytotoxic effects in primary MM samples, Btz-resistant versus PI-naïve (primary MM cells): similar
Inhibition of β1i subunit, concentration range (β1i subunit): nanomolar concentration ranges

Compound: CCCCCCC(=O)N[C@@H](C)C(=O)N[C@@H](CC(C)C)C(=O)[C@@]1(CO)CO1 [Compound 5, N-((S)-1-((S)-1-((R)-2-(Hydroxymethyl)oxiran-2-yl)-4-methyl-1-oxopentan-2-ylamino)-1-oxopropan-2-yl)heptanamide]
Cytotoxic activity in cancer cell lines relative to UK101 (H727 cells; H23, H727 and Cfz-resistant RPMI8226 cells, MTS, Figure 6B): considerably improved the cytotoxic activity
